# Legend:
# [1] = target: Metabotropic glutamate receptor 4 (Rattus norvegicus) (UniProt P31423); experiment: Positive allosteric modulation of rat mGluR4 expressed in CHO cells coexpressing Gqi5 assessed as potentiation of glutamate-induced calcium mobilization; format: functional, cell-based
# Cytochrome P450 3A4 = Cytochrome P450 3A4 (Homo sapiens, UniProt P08684); experiment: Inhibition of human CYP3A4
# Outline: (§1)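 Human liver microsomes (final 0.1 mg/mL) in 0.1 M potassium phosphate, pH 7.4, with a probe cocktail: phenacetin 10 µM (1A2), diclofenac 5 µM (2C9), dextromethorphan 5 µM (2D6) and midazolam 2 µM (3A4). Compound at 100 nM–30 µM final, in duplicate, preincubated 15 min at 37 °C. NADPH (1 mM) reaction ran 8 min, was quenched with cold acetonitrile, and read by LC/MS/MS (MRM). IC50 determined.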
# [2] = Plasma protein binding in Sprague-Dawley rat; format: ADME, cell-free; settings: read-out: PPB
# Outline: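 Equilibrium dialysis of compound spiked into rat plasma against 25 mM phosphate buffer, pH 7.4. Dialysis ran 4 h at 37 °C with shaking. Both chambers were matrix-matched, extracted with cold acetonitrile and quantified by LC/MS/MS. Triplicate within one plate.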
# Cytochrome P450 2C9 = Cytochrome P450 2C9 (Homo sapiens, UniProt P11712); experiment: Inhibition of human CYP2C9; outline: as §1
# Cytochrome P450 2C9, sequence (P11712 whole entry): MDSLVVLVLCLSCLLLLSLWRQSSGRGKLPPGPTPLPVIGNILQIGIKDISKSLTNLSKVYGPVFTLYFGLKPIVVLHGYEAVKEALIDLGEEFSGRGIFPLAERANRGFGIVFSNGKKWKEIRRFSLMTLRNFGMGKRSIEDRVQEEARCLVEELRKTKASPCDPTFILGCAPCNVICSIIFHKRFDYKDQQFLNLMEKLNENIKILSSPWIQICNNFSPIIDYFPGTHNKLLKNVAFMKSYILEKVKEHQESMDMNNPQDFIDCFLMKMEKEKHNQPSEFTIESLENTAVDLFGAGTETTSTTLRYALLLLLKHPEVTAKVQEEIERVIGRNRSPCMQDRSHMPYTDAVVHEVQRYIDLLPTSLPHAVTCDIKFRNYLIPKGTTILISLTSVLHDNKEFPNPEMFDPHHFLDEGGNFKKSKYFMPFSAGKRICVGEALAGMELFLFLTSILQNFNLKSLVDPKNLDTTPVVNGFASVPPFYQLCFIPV
# Cytochrome P450 2D6 = Cytochrome P450 2D6 (Homo sapiens, UniProt P10635); experiment: Inhibition of human CYP2D6; outline: as §1
# Cytochrome P450 2D6, sequence (P10635 whole entry): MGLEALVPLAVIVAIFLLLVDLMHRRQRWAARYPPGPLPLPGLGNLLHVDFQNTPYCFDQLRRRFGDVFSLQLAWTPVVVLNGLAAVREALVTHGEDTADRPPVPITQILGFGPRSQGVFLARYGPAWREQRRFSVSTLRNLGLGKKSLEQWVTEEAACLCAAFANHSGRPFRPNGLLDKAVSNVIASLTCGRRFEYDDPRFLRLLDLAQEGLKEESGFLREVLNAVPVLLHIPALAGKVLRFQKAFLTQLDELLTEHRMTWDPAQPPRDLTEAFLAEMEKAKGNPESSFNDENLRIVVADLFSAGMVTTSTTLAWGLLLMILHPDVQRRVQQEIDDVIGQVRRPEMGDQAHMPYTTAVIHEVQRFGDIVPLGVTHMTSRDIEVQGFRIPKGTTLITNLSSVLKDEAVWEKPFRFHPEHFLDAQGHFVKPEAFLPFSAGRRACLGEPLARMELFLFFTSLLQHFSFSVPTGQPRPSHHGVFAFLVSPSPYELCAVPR
# [3] = target: Metabotropic glutamate receptor 4 (Rattus norvegicus) (UniProt P31423); experiment: Positive allosteric modulation of rat mGluR4 expressed in CHO cells coexpressing Gqi5 assessed as calcium mobilization relative to PHCCC; format: functional, cell-based
# Plasma [4] = experiment: AUC in Sprague-Dawley rat brain at 10 mg/kg, sc; format: ADME, organism-based; design: dose 10 mg/kg, route subcutaneous; settings: in vivo
# [5] = target: T1, Metabotropic glutamate receptor 4 (Homo sapiens, UniProt Q14833); experiment: Positive allosteric modulation of human mGluR4 expressed in CHO cells coexpressing Gqi5 assessed as calcium mobilization relative to PHCCC; format: functional, cell-based
# T1 sequence (Q14833 whole entry): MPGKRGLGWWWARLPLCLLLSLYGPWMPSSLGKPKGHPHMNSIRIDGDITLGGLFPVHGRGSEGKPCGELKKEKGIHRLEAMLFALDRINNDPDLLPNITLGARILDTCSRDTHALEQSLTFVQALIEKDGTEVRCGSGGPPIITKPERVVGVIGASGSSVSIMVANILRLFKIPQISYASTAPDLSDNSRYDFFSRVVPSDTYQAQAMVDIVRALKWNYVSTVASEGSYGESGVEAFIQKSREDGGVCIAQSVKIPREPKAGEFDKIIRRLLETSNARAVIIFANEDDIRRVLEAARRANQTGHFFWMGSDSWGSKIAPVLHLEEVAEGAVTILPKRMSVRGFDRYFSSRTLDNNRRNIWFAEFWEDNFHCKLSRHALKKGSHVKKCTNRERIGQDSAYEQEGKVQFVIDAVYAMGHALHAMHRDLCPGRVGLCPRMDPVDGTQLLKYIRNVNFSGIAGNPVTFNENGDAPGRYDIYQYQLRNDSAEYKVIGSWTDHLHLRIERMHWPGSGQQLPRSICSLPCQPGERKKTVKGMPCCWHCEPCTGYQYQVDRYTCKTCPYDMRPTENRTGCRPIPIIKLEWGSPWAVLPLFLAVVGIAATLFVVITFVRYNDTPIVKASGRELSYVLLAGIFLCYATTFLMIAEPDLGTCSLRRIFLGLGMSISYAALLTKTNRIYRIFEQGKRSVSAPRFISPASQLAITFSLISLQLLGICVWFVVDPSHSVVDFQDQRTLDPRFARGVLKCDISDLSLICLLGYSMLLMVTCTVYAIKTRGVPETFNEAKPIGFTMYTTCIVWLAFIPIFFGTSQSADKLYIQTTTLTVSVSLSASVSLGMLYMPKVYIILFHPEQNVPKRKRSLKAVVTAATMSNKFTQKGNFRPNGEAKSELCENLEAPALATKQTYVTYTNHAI
# Outline: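 CHO cells stably expressing human mGlu4 with Gqi5 were plated at 30,000 cells/well and grown overnight. Cells were loaded with 1 µM Fluo-4 AM for 45 min at 37 °C in HBSS/HEPES/2.5 mM probenecid buffer. […] Ca2+ fluorescence was read (ex 470, em 540 nm). Curves were fitted with a four-parameter logistic; ≥3 independent runs in triplicate.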
# [6] = Cmax in Sprague-Dawley rat brain at 10 mg/kg, sc; format: ADME, organism-based; design: dose 10 mg/kg, route subcutaneous
# Outline: (§2)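 Rats dosed subcutaneously at 10 mg/kg as a 10% tween 80 microsuspension. […] In vivo samples were quantified by LC/MS/MS (ESI, positive-mode MRM) after gradient elution on a C18 column.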
# [7] = AUC in Sprague-Dawley rat plasma at 10 mg/kg, sc; format: ADME, organism-based; design: dose 10 mg/kg, route subcutaneous
# Cytochrome P450 1A2 = target: T2, Cytochrome P450 1A2 (Homo sapiens, UniProt P05177); experiment: Inhibition of human CYP1A2; outline: as §1
# T2 sequence (P05177 whole entry): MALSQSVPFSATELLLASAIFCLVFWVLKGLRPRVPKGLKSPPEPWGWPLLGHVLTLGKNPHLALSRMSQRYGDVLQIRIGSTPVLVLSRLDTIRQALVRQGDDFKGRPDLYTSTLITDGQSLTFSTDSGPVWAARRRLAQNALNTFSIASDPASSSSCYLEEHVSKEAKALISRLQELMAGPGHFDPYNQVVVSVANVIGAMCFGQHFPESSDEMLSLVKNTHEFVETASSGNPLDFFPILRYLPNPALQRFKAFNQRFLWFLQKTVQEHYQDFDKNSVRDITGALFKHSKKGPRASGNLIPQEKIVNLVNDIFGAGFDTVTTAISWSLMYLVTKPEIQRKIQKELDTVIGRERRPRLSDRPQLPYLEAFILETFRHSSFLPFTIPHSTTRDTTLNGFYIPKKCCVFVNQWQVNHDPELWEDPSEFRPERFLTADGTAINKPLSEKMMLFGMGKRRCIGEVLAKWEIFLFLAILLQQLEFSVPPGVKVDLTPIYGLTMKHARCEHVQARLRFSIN
# Plasma [8] = experiment: Cmax in Sprague-Dawley rat plasma at 10 mg/kg, sc; format: ADME, organism-based; design: dose 10 mg/kg, route subcutaneous; settings: in vivo; outline: as §2
# in vivo = settings: Sprague-Dawley, rat, sc, 10 mg/kg
# [9] = target: Metabotropic glutamate receptor 4 (Rattus norvegicus, UniProt P31423); experiment: Positive allosteric modulation of rat mGluR4 expressed in CHO cells coexpressing Gqi5 assessed as calcium mobilization; format: functional, cell-based
# Metabotropic glutamate receptor 4 (Rattus norvegicus, UniProt P31423), sequence (P31423 whole entry): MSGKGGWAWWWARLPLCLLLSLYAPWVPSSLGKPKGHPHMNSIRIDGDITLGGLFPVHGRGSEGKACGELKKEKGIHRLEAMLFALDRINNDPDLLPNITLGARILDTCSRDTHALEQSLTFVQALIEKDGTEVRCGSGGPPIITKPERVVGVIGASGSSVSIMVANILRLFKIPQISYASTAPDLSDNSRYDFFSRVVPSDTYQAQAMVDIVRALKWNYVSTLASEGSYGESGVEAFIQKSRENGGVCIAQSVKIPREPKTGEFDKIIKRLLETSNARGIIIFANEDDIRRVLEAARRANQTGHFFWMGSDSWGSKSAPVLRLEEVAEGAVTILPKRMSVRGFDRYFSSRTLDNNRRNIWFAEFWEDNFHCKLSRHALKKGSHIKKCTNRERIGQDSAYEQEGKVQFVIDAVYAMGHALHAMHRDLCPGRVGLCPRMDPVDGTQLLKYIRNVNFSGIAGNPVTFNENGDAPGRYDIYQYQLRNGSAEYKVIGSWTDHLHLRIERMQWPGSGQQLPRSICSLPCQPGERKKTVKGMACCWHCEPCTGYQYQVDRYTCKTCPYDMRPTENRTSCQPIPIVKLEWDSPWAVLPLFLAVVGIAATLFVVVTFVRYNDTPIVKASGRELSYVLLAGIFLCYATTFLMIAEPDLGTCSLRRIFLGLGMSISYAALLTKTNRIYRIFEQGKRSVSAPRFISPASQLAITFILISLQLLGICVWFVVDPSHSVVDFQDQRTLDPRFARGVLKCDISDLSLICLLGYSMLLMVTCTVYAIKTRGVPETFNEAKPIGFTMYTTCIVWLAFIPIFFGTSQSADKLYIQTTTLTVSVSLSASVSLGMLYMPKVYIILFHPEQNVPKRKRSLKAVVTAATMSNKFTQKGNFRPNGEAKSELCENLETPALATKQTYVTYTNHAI
# [10] = target: T1, Metabotropic glutamate receptor 4; experiment: Positive allosteric modulation of human mGluR4 expressed in CHO cells coexpressing Gqi5 assessed as calcium mobilization; format: functional, cell-based
# Metabotropic glutamate receptor 4 (Rattus norvegicus), sequence (P31423 whole entry): as above
# Cytochrome P450 3A4, sequence (P08684 whole entry): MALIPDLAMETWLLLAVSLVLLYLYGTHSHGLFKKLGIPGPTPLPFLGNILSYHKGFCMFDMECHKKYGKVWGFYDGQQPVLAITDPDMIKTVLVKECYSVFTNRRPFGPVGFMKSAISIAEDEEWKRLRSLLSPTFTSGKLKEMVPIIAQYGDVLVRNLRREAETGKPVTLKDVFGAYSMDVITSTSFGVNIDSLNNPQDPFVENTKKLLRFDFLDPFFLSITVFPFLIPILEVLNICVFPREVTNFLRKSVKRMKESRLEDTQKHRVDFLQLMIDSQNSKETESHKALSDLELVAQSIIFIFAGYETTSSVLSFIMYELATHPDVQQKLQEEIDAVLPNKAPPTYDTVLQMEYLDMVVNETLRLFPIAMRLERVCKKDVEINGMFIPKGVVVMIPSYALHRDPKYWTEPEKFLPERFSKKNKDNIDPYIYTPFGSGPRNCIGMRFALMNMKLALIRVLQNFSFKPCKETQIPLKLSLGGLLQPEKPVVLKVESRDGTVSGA
SMILES,Activity [3] [%],Activity [5] [%],EC50 ([9]; read-out: EC50) [nM],EC50 ([10]; read-out: EC50) [nM],further results
COc1cc(NC(=O)c2ccccn2)ccc1NC(=O)c1ccccc1Cl,147,79.4,–,–,fold change (FC) [1]: 72; INH (Cytochrome P450 3A4): > 30 µM; fraction unbound [2]: < 0.005; INH (Cytochrome P450 2C9): 14.3 µM; INH (Cytochrome P450 2D6): 12.8 µM; AUC (Plasma [4]): 312 ng·h/g; Cmax [6]: 69.1 ng/g; AUC(0-t) [7]: 938 ng·h/mL; INH (Cytochrome P450 1A2): > 30 µM; Cmax (Plasma [8]): 265 ng/mL; Tmax (in vivo): 60 min
COc1cc(NC(=O)c2cscn2)ccc1NC(=O)c1ccccc1Cl,132,86.8,753,845,–
O=C(Nc1ccc(NC(=O)c2ccccn2)cc1Cl)c1ccccc1,74.2,37.9,518,361,–
O=C(Nc1ccc(NC(=O)c2ccccc2F)c(Cl)c1)c1ccccn1,71.6,34.5,4390,2380,–
COc1cc(NC(=O)c2ccc(Br)o2)ccc1NC(=O)c1ccccc1Cl,125,87,1000,1440,–
O=C(Nc1ccc(NC(=O)c2ccccc2Cl)c(C(F)(F)F)c1)c1ccccn1,102,69.5,2360,2090,–
COc1cc(NC(=O)c2ccncn2)ccc1NC(=O)c1ccccc1Cl,133,77.9,894,1330,–
Cn1c(C(=O)Nc2ccc(NC(=O)c3ccccn3)cc2Cl)cc2ccccc21,87.1,49.9,2970,4720,–
COc1cc(NC(=O)c2nccs2)ccc1NC(=O)c1ccccc1Cl,134,77.6,377,627,fold change (FC) [1]: 32.2; fraction unbound [2]: < 0.005
O=C(Nc1ccc(NC(=O)c2ccc(F)cc2F)c(Cl)c1)c1ccccn1,43.5,24.6,2100,–,EC50 ([10]; cho): Not Active
O=C(Nc1ccc2c(ccn2C(=O)c2ccccn2)c1)c1ccccc1Cl,17.6,21.1,–,–,EC50 ([9]; cho): Not Active; EC50 ([10]; cho): Not Active
O=C(Nc1ccc(NC(=O)c2ccc(F)cc2Cl)c(Cl)c1)c1ccccn1,119,61.1,169,114,fold change (FC) [1]: 6.7
COc1cc(NC(=O)c2cnccn2)ccc1NC(=O)c1ccccc1Cl,112,74.3,1120,1780,–
O=C(Nc1ccc(NC(=O)c2cncs2)c(Cl)c1)c1ccccn1,125,86.7,1730,2180,–
Cc1ccccc1C(=O)Nc1ccc(NC(=O)c2ccccn2)cc1Cl,123,72.5,915,958,fold change (FC) [1]: 9.6; INH (Cytochrome P450 3A4): > 30 µM; fraction unbound [2]: < 0.005; INH (Cytochrome P450 2C9): 14.1 µM; INH (Cytochrome P450 2D6): 12 µM; AUC (Plasma [4]): 155.4 ng·h/g; Cmax [6]: 59.4 ng/g; AUC(0-t) [7]: 766 ng·h/mL; INH (Cytochrome P450 1A2): > 10 µM; Cmax (Plasma [8]): 219.2 ng/mL; Tmax (in vivo): 30 min
O=C(Nc1ccccc1)[C@]12C[C@H]1/C(=N\O)c1ccccc1O2,–,–,2820,–,–

SMILES,Activity [3] [%],Activity [5] [%],EC50 ([9]; read-out: EC50) [nM],EC50 ([10]; read-out: EC50) [nM],further results
CC(C)C(=O)Nc1ccc(NC(=O)c2ccccn2)cc1Cl,109,60,4820,4270,–
COc1cc(NC(=O)c2ccco2)ccc1NC(=O)c1ccccc1Cl,122,62.7,1010,977,–
O=C(Nc1ccc(NC(=O)c2ccccn2)cc1Cl)c1cc(Cl)cc(Cl)c1,61,37.4,2340,2150,–
O=C(Nc1ccc(NC(=O)c2nccs2)c(Cl)c1)c1ccccn1,106,61.5,533,403,fold change (FC) [1]: 6
O=C(Nc1ccc(NC(=O)c2ccccc2Cl)c(F)c1)c1ccccn1,91.4,59.7,–,–,fold change (FC) [1]: 4.6
O=C(Nc1ccc2c(ccn2C(=O)c2ccc(F)cc2Cl)c1)c1ccccn1,104,71.7,1660,1420,–
O=C(Nc1ccc(NC(=O)c2ccc(-c3ccccc3)o2)c(Cl)c1)c1ccccn1,45.6,24.9,3350,–,EC50 ([10]; cho): Not Active
O=C(Nc1ccc(NC(=O)c2ccccc2Cl)cc1)c1ccccn1,49.6,33.6,2260,1610,–
COc1ccccc1C(=O)n1ccc2cc(NC(=O)c3ccccn3)ccc21,107,91.3,1340,1410,fold change (FC) [1]: 5.9; fraction unbound [2]: < 0.005
COc1cc(NC(=O)C2CCCO2)ccc1NC(=O)c1ccccc1Cl (stereo not drawn),27.1,21.3,> 10000,–,EC50 ([10]; cho): Not Active
COc1ccccc1C(=O)Nc1ccc(NC(=O)c2ccccn2)cc1Cl,19,16.4,–,–,EC50 ([9]; cho): Not Active; EC50 ([10]; cho): Not Active
O=C(Nc1ccc(NC(=O)C2CCCCC2)c(Cl)c1)c1ccccn1,106,59.2,592,426,–
COc1cc(NC(=O)C2CCCCC2)ccc1NC(=O)c1ccccc1Cl,43.2,26.9,1520,1120,–
COc1cc(NC(=O)c2ccc(-c3ccccc3)o2)ccc1NC(=O)c1ccccc1Cl,16.3,16.3,–,–,EC50 ([9]; cho): Not Active; EC50 ([10]; cho): Not Active
O=C(Nc1ccc(NC(=O)c2cccs2)c(Cl)c1)c1ccccn1,93.8,57.8,1130,1040,–
COc1cc(NC(=O)c2cccs2)ccc1NC(=O)c1ccccc1Cl,96.7,63.4,–,–,–

# — ChEMBL document CHEMBL1671788, “Discovery, synthesis, and structure-activity relationship development of a series of N-(4-acetamido)phenylpicolinamides as positive allosteric modulators of metabotropic glutamate receptor 4 (mGlu(4)) with CNS exposure in rats” (J Med Chem, 2011)
